Screening results: PubChem, several laboratories
FXIIa inh: blocks human coagulation factor XIIa protease activity; P00748; purified FXIIa, Boc-QGR-AMC fluorogenic substrate, 2 h; inhibition, % at 5 µM; 220,000 tested, 0.3% active; in the data active = inhibition above about 40%;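 also: 0% = enzyme with no compound and 100% = blank without enzyme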
Target sequence (P00748 20-372 limits assumed): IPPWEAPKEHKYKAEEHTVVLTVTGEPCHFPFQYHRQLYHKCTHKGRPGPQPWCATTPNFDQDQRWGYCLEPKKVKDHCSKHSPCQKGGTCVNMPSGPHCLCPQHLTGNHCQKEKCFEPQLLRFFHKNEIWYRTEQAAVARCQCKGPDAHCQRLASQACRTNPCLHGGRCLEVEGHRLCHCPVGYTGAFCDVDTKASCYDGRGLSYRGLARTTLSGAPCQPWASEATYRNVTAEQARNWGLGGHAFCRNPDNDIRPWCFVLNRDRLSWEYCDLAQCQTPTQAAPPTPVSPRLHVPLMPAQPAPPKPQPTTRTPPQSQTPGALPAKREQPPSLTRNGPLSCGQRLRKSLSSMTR
Target sequence (P00748 373-615 limits assumed): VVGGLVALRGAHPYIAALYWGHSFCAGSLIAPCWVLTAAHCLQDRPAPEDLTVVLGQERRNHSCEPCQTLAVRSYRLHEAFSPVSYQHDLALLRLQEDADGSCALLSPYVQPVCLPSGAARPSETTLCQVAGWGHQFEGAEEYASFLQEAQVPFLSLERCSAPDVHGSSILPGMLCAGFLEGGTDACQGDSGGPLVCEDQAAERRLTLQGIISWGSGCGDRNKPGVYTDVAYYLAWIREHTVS
Calpain2 inh: blocks pig calpain II enzyme activity. purified calpain II, fluorogenic peptide substrate, 30 min. inhibition, % at 16 µM. 220,000 tested, 0.37% active. AID 1236;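 active = inhibition above about 50%, limit read from the data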
KLK5 inh: blocks human kallikrein 5 protease activity; inhibition, % at 5 µM; recombinant hK5, fluorogenic AMC substrate cleavage; AID 873; 210,000 tested, 0.59% active; Q9Y337;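 active = inhibition of 40% or more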;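 also: 0% = enzyme controls without compound and 100% = no-enzyme blanks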
FXIa inh 1536: blocks human coagulation factor XIa protease activity; P03951; purified FXIa, Boc-Glu-Ala-Arg-AMC fluorogenic substrate; inhibition, % at 5 µM; 220,000 tested, 0.14% active; AID 798;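 active = inhibition of at least 40%; inactive = inhibition below 40%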;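 also: fluorescence of freed AMC excited at 355 nm; 0% = enzyme without compound and 100% = no enzyme blank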
thrombin 1536: inhibitors of human thrombin | P00734 | alpha-thrombin, Boc-VPR-AMC fluorogenic substrate cleavage | inhibition, % at 5 µM | 220,000 tested, 0.26% active;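 active = inhibition at or above 40%; inactive = inhibition below 40%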;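 also: 0% = enzyme with no compound and 100% = wells without enzyme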
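System: human alpha-thrombin protein; Compound dosing: one concentration per compound, 5 µM, with 0.2% DMSO; Timing: reaction at room temperature; Technique: AMC fluorescence, 355/460 nm; Controls: enzyme without compound as high, wells lacking enzyme as low.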
Numbers without * were called inactive; i = inactive; / = not tested or not shown. An excerpt weighted towards active compounds, which were near 1.4% of everything screened.

SMILES | FXIIa inh | Calpain2 inh | KLK5 inh | FXIa inh 1536 | thrombin 1536
CCOCCCNC(=S)N1CCC(NC(=O)C23CC4CC(CC(C4)C2)C3)CC1 | 14 | 16 | 3 | -2 | 1
COc1cc(NC(=S)N2CCCC(CO)C2)c(OC)cc1Cl (stereo unspecified) | 17 | 18 | -7 | -7 | -11
COc1ccccc1NC(=S)N(CCCN(C)C)Cc1cc2cc3c(cc2[nH]c1=O)OCO3 | 5 | -92 | -1 | -3 | -6
CCOC(=O)c1c(C)[nH]c(C)c1C(=O)COC(=O)/C=C/c1cccc(F)c1 | 38 | 24 | 52* | 8 | 12
N#Cc1ccsc1NC(=O)CCc1ccccc1 | 6 | -19 | -1 | -2 | -3
CC(C)[C@H](NC(=O)c1ccco1)C(=O)OCC(=O)Nc1ccccc1OC(F)F | 5 | 0 | 54* | 2 | -2
C=C(C)c1cccc(C(C)(C)NC(=O)Nc2ccc(C(C)=O)cc2)c1 | 11 | 20 | 72* | 12 | 36
N/C(=N\OC(=O)c1ccc(Cl)c(Cl)c1)c1ccccn1 | 18 | 6 | 8 | -2 | 9
CC1CCc2c(sc(NC(=O)COC(=O)c3ccc(O)cc3)c2C#N)C1 (stereo unspecified) | 8 | -104 | 13 | 20 | -4
COc1cc(CN2C(=O)C(NC(=O)c3ccco3)(C(F)(F)F)C3=C2CC(C)(C)CC3=O)cc(OC)c1 (stereo unspecified) | 11 | -23 | 3 | 1 | -4
O=C(CCN1C(=O)c2ccc([N+](=O)[O-])cc2C1=O)Nc1ccc(O)cc1C(=O)O | 7 | -29 | 1 | -2 | -6
COCCNC(=O)C(OC(=O)C1=Cc2ccccc2OC1)C(C)C (stereo unspecified) | 0 | -47 | -3 | -6 | -9
Cc1ccc(/C=N/N=C2/NC(=O)C(CC(=O)Nc3ccccc3)S2)o1 (stereo unspecified) | 2 | -17 | -25 | -1 | 2
CCn1cc(C(=O)NCc2ccc3c(c2)OCO3)c(=O)c2cc(S(=O)(=O)N3CCOCC3)ccc21 | -4 | 23 | -8 | -13 | 93*
CCOC(=O)N1CCN(C(=O)c2ccc3c(=O)n(Cc4ccccc4)c(=S)[nH]c3c2)CC1 | 1 | -75 | 2 | -3 | -6
Cc1cc(C(=O)N/N=C/c2c(C)nn(-c3ccccc3)c2C)n[nH]1 | 34 | 16 | 89* | 26 | 17
CSCCNC(=O)Nc1c(-c2c(Cl)cccc2Cl)noc1C | 2 | -18 | -3 | 0 | -5
O=C(O)c1cccc(N2C(=O)/C(=C/c3ccc(SCc4ccc(Cl)cc4)o3)SC2=S)c1 | 11 | 69* | -5 | -3 | 4
CC1Cc2ccccc2N1C(=O)COC(=O)CCc1nc2ccccc2c(=O)[nH]1 (stereo unspecified) | 4 | -10 | -7 | -3 | 4
COC(=O)c1ccc(NC(=O)COc2ccc(S(=O)(=O)NC(C)C)cc2)cc1 | 16 | 14 | 52* | 1 | 11
CC(C)C(=O)n1nc(-c2cccnc2)nc1NCc1cccs1 | -3 | 9 | -6 | 13 | 100*
CCn1cc(C(=O)NCc2ccc(Cl)cc2)c(=O)c2cc(S(=O)(=O)N3CCOCC3)ccc21 | 14 | -24 | -6 | 6 | 56*
Nc1nc(CCl)nc(Nc2ccc3ccccc3c2)n1 | 18 | -2 | 61* | 32 | 1
O=C1c2ccc(Br)cc2C(=O)N1c1ccc(Cc2ccncc2)cc1 | 3 | 88* | -6 | -6 | 11
O=C(c1cc2cc(Br)ccc2o1)N1CCCC1 | / | 3 | 18 | 37 | 57*
SMILES | FXIIa inh | Calpain2 inh | KLK5 inh | FXIa inh 1536 | thrombin 1536
COc1cc2nc(=S)n3[nH]c(CCn4nc(C)cc4C)nc3c2cc1OC | 18 | 3 | 18 | 10 | -1
CCOc1ccc(C(=O)NCC(=O)OC(C)C(=O)NCc2ccco2)cc1OCC (stereo unspecified) | 7 | -99 | 55* | 3 | 64*
CCOC(=O)N1CCN(C(=O)c2cnn3c(C)c(Cc4ccc(C)cc4)c(C)nc23)CC1 | 21 | -198 | 63* | 4 | 10
O=C(COC(=O)COc1ccccc1Cl)Nc1ccccc1OC(F)F | 100* | 15 | 26 | -4 | 22
Cc1nc(N2CCCCC2)c(C#N)c(C)c1[N+](=O)[O-] | 8 | 1 | 3 | -1 | 2
CC(=O)NC(C)c1ccc(Cl)c(Cl)c1 (stereo unspecified) | 0 | 14 | 68* | 14 | 16
COc1ccc(-n2ncc(S(=O)(=O)c3ccccc3)c2-c2ccc(Cl)cc2)cc1 | 8 | 52* | -14 | -4 | -14
O=C(Oc1ccc2ccc(=O)oc2c1)c1cccs1 | 62* | -441 | -8 | 51* | 11
CCCCCCCCCCCC(=O)N1CC(=O)NC(=O)C1 | 46* | 23 | 54* | 27 | 27
Cc1ccc(Sc2cc(Cl)nc(N)n2)cc1 | 20 | 5 | 77* | 10 | 23
CC(=O)Nc1ccc(NC(=S)NC(=O)/C=C/c2ccc(Cl)cc2)cc1 | -7 | 3 | -18 | -9 | -6
